# From ChEMBL document CHEMBL1126910, “18F-labeled benzamides for studying the dopamine D2 receptor with positron emission tomography” (J Med Chem, 1993)
# Assays:
# Rattus norvegicus [1] = experiment: In vivo brain uptake of [18F]-labeled compound by rat brain at 30 min; type: functional, organism-based
# How it was run: (§1)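 Sprague–Dawley rats (200–300 g), anesthetized with ketamine/xylazine, received 18F-labeled ligand (20–150 μCi) in 0.5–1.0 mL 0.9% saline i.v. (femoral vein). Decapitated at set intervals from 5 min to 5 h. Whole brain removed, weighed and gamma-counted, expressed as % ID/brain and % ID/g brain. Mean ± SEM, n = 4-8.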
# Rattus norvegicus [2] = experiment: In vivo brain uptake of [18F]-labeled compound by rat brain at 4 hr; type: functional, organism-based; how it was run: as §1
# Rattus norvegicus [3] = experiment: In vivo blood concentration of [18F]-labeled compound by rat brain at 2 hr; type: functional, organism-based
# How it was run: (§2)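 Sprague–Dawley rats (200–300 g) under ketamine/xylazine anesthesia given 0.5–1.0 mL of 0.9% saline containing 18F-labeled ligand (20–150 μCi) i.v. via femoral vein. Killed by decapitation at set times (5 min to 5 h). A blood sample was taken and gamma-counted, expressed as % ID/g of blood. Mean ± SEM, n = 4-8.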
# Rattus norvegicus [4] = experiment: In vivo brain uptake of [18F]-labeled compound by rat brain at 1 hr; type: functional, organism-based; how it was run: as §1
# Rattus norvegicus [5] = experiment: In vivo blood concentration of [18F]-labeled compound by rat brain at 5 min; type: functional, organism-based; how it was run: as §2
# Rattus norvegicus [6] = experiment: In vivo blood concentration of [18F]-labeled compound by rat brain at 1 hr; type: functional, organism-based; how it was run: as §2
# Rattus norvegicus [7] = experiment: In vivo blood concentration of [18F]-labeled compound by rat brain at 30 min; type: functional, organism-based; how it was run: as §2
# Rattus norvegicus [8] = experiment: In vivo blood concentration of [18F]-labeled compound by rat brain at 3h; type: functional, organism-based; how it was run: as §2
# [9] = Partition coefficient (logP); type: physicochemical; details: C-18 reversed-phase HPLC
# How it was run: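 Lipophilicity measured as log P by the C-18 reversed-phase HPLC method of Kraak et al.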
# [10] = target: T1, Adrenergic receptor alpha-2 (Rattus norvegicus, UniProt P22086+P19328+P22909); experiment: In vitro binding affinity on alpha-2 receptor is inhibition of binding of [3H]- rauwolscine to rat cortex
# T1 sequence (P22086 whole entry): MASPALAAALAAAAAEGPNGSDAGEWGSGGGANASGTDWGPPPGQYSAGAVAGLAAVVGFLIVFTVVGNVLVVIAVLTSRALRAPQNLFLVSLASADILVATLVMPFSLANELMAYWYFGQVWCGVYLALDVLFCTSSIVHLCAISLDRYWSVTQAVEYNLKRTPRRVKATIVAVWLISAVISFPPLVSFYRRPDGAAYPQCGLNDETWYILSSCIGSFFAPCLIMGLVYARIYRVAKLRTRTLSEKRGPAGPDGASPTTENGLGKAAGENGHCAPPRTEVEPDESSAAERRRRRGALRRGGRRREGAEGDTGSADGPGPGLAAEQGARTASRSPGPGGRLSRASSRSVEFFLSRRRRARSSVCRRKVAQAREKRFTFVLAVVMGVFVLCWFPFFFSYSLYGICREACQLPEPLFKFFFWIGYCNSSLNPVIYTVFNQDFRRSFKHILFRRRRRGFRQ
# T1 sequence (P19328 whole entry): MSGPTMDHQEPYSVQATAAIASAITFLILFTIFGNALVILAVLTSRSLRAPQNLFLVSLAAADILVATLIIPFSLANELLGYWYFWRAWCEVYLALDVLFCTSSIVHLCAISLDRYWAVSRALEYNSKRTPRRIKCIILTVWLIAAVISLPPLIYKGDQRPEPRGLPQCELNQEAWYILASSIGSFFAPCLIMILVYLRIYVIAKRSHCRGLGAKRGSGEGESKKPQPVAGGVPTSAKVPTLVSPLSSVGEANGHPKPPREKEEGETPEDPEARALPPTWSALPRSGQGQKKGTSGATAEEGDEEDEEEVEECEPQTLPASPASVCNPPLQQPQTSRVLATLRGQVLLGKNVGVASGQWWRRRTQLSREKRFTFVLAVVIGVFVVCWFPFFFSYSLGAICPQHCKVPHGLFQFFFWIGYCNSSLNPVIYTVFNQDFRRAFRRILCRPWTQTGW
# T1 sequence (P22909 whole entry): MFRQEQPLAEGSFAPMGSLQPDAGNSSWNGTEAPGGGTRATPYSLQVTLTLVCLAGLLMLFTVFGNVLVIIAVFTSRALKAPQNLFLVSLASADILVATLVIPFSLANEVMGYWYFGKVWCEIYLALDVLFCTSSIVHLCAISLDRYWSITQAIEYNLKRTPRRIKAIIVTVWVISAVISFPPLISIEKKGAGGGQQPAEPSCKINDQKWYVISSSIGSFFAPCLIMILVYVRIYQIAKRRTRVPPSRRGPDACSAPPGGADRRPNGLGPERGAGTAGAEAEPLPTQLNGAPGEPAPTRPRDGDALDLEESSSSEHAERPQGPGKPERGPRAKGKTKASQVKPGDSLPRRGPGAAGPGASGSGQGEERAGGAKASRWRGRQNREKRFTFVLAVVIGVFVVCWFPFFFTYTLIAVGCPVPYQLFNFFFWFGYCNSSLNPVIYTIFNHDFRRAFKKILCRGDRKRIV
# How it was run: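 Rat cerebral cortex membranes, 2 nM [3H]rauwolscine in 20 mM HEPES pH 7.4, run in triplicate; nonspecific with 10 μM phentolamine; 20 °C, 30 min; glass fiber filtration, liquid scintillation counting. IC50 by curve fitting, converted to Ki via Cheng–Prusoff.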
# Rattus norvegicus [11] = experiment: In vivo blood concentration of [18F]-labeled compound by rat brain at 5 hr; type: functional, organism-based; how it was run: as §2
# Rattus norvegicus [12] = experiment: In vivo blood concentration of [18F]-labeled compound by rat brain at 4 hr; type: functional, organism-based; how it was run: as §2
# Rattus norvegicus [13] = experiment: In vivo brain uptake of [18F]-labeled compound by rat brain at 5 hr; type: functional, organism-based; how it was run: as §1
# [14] = target: Serotonin 2 (5-HT2) receptor (Rattus norvegicus, UniProt P30994+P08909+P14842); experiment: In vitro binding affinity on 5-hydroxytryptamine 2 receptor is inhibition of binding of [125I]- I-LSD to P11 cells
# How it was run: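 Competition binding on membranes from P11 cells (pituitary tumor 7315A line, 5-HT2 without D2 or other serotonin subtypes); 0.4–0.5 nM [125I]I-LSD in 50 mM Tris-HCl pH 7.4; 1 μM ketanserin defines nonspecific; 37 °C, 60 min; filtration, gamma counting. IC50 from curve fitting, Ki by Cheng–Prusoff.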
# Rattus norvegicus [15] = experiment: In vivo brain uptake of [18F]-labeled compound by rat brain at 3h; type: functional, organism-based; how it was run: as §1
# Rattus norvegicus [16] = experiment: In vivo brain uptake of [18F]-labeled compound by rat brain at 5 min; type: functional, organism-based; how it was run: as §1
# Rattus norvegicus [17] = experiment: In vivo brain uptake of [18F]-labeled compound by rat brain at 2 hr; type: functional, organism-based; how it was run: as §1
# D(2) dopamine receptor = D(2) dopamine receptor (Rattus norvegicus, UniProt P61169); experiment: Inhibition of [125I]- NCQ 298 binding to D2 receptor of rat striatal tissue; type: tissue-based, Striatum
# Sequence of D(2) dopamine receptor (P61169 whole entry): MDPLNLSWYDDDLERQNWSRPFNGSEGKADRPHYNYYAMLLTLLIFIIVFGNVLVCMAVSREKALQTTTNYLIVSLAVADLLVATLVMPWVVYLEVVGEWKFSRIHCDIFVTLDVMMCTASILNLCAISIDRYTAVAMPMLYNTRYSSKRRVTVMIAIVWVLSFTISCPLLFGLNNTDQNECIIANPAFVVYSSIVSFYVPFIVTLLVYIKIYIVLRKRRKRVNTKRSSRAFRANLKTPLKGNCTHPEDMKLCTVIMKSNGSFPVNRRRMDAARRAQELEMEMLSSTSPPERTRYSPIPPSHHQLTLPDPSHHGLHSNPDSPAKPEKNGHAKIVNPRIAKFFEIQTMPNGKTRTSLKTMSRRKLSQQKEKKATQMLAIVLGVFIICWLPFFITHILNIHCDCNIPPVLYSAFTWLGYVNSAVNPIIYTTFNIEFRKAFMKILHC
# [18] = target: D(3) dopamine receptor (Rattus norvegicus); experiment: In vitro binding affinity on D3 receptor is inhibition of binding of [125I]- NCQ 298 to Sf9 cells infected with recombinant baculovirus
smiles,measurement,setting,value
COc1cccc(C(=O)NC2CC3CCCC(C2)N3Cc2ccc(F)cc2)c1OC (stereo not drawn),ID/brain,Rattus norvegicus [1],0.35%
same,ID/g,Rattus norvegicus [1],0.2%
same,ID/brain,Rattus norvegicus [2],0.36%
same,ID/g,Rattus norvegicus [2],0.22%
same,ID/g,Rattus norvegicus [3],0.024%
same,ID/brain,Rattus norvegicus [4],0.31%
same,ID/g,Rattus norvegicus [4],0.23%
same,ID/g,Rattus norvegicus [5],0.156%
same,ID/g,Rattus norvegicus [6],0.044%
same,ID/g,Rattus norvegicus [7],0.089%
same,ID/g,Rattus norvegicus [8],0.019%
same,logP,[9],2.86
same,Ki,[10],1300 nM
same,ID/g,Rattus norvegicus [11],0.005%
same,ID/g,Rattus norvegicus [12],0.013%
same,ID/brain,Rattus norvegicus [13],0.23%
same,ID/g,Rattus norvegicus [13],0.14%
same,Ki,[14],84 nM
same,ID/brain,Rattus norvegicus [15],0.37%
same,ID/g,Rattus norvegicus [15],0.23%
same,ID/brain,Rattus norvegicus [16],0.64%
same,ID/g,Rattus norvegicus [16],0.39%
same,ID/brain,Rattus norvegicus [17],0.44%
same,ID/g,Rattus norvegicus [17],0.27%
COc1cc(Br)cc(C(=O)NC2CC3CCCC(C2)N3Cc2ccccc2)c1OC (stereo not drawn),Ki,D(2) dopamine receptor,0.033 nM
COc1cccc(C(=O)NC2CCN(Cc3ccc(F)cc3)CC2)c1OC,ID/brain,Rattus norvegicus [1],0.61%
same,ID/g,Rattus norvegicus [1],0.39%
same,ID/brain,Rattus norvegicus [2],0.17%
same,ID/g,Rattus norvegicus [2],0.11%
same,ID/g,Rattus norvegicus [3],0.029%
same,ID/brain,Rattus norvegicus [4],0.57%
same,ID/g,Rattus norvegicus [4],0.36%
same,ID/g,Rattus norvegicus [5],0.155%
same,ID/g,Rattus norvegicus [6],0.043%
same,Ki,D(2) dopamine receptor,0.38 nM
same,ID/g,Rattus norvegicus [7],0.066%
same,ID/g,Rattus norvegicus [8],0.017%
same,logP,[9],2.83
same,Ki,[10],3000 nM
same,ID/g,Rattus norvegicus [11],0.012%
same,ID/g,Rattus norvegicus [12],0.01%
same,ID/brain,Rattus norvegicus [13],0.19%
same,ID/g,Rattus norvegicus [13],0.12%
same,Ki,[14],1840 nM
same,Ki,[18],5.91 nM
same,ID/brain,Rattus norvegicus [15],0.38%
same,ID/g,Rattus norvegicus [15],0.25%
same,ID/brain,Rattus norvegicus [16],1.28%
same,ID/g,Rattus norvegicus [16],0.81%
same,ID/brain,Rattus norvegicus [17],0.5%
same,ID/g,Rattus norvegicus [17],0.33%
COc1cc(N)c(Cl)cc1C(=O)NC1CC2CCCC(C1)N2Cc1ccccc1 (stereo not drawn),Ki,D(2) dopamine receptor,0.036 nM
COc1cc(N)c(Cl)cc1C(=O)N[C@@H]1C[C@H]2CCC[C@@H](C1)N2Cc1ccc(F)cc1,Ki,D(2) dopamine receptor,> 10 nM
same,Ki,[14],2200 nM
COc1cc(N)c(Cl)cc1C(=O)NC1CCN(Cc2ccccc2)CC1 [CLEBOPRIDE],Ki,[10],600 nM
same,Ki,[14],89 nM
COc1cc(Br)cc(C(=O)NC2CC3CCCC(C2)N3Cc2ccc(F)cc2)c1OC (stereo not drawn),Ki,D(2) dopamine receptor,0.02 nM
same,Ki,[10],1900 nM
same,Ki,[14],3.1 nM
COc1cc(N)c(Cl)cc1C(=O)NC1CCN(Cc2ccc(F)cc2)CC1,Ki,[10],1300 nM
same,Ki,[14],283 nM
COc1cc(Br)cc(C(=O)NC2CCN(Cc3ccccc3)CC2)c1OC,Ki,D(2) dopamine receptor,0.31 nM
CCN1CCC[C@H]1CNC(=O)c1c(O)c(I)cc(OC)c1OC [IOXIPRIDE],Ki,[18],0.16 nM
COc1cccc(C(=O)NC2CCN(Cc3ccccc3)CC2)c1OC,Ki,D(2) dopamine receptor,0.63 nM
COc1cccc(C(=O)NC2CC3CCCC(C2)N3Cc2ccccc2)c1OC (stereo not drawn),Ki,D(2) dopamine receptor,0.038 nM
COc1cc(Br)cc(C(=O)NC2CCN(Cc3ccc(F)cc3)CC2)c1OC,ID/brain,Rattus norvegicus [1],0.55%
same,ID/g,Rattus norvegicus [1],0.32%
same,ID/brain,Rattus norvegicus [2],0.21%
same,ID/g,Rattus norvegicus [2],0.12%
same,ID/g,Rattus norvegicus [3],0.016%
same,ID/brain,Rattus norvegicus [4],0.36%
same,ID/g,Rattus norvegicus [4],0.2%
same,ID/g,Rattus norvegicus [5],0.088%
same,ID/g,Rattus norvegicus [6],0.025%
same,ID/g,Rattus norvegicus [7],0.036%
same,ID/g,Rattus norvegicus [8],0.013%
same,Ki,[10],3000 nM
same,ID/g,Rattus norvegicus [11],0.012%
same,ID/g,Rattus norvegicus [12],0.012%
same,ID/brain,Rattus norvegicus [13],0.2%
same,ID/g,Rattus norvegicus [13],0.12%
same,Ki,[14],94 nM
same,ID/brain,Rattus norvegicus [15],0.2%
same,ID/g,Rattus norvegicus [15],0.1%
same,ID/brain,Rattus norvegicus [16],1.12%
same,ID/g,Rattus norvegicus [16],0.58%
same,ID/brain,Rattus norvegicus [17],0.27%
same,ID/g,Rattus norvegicus [17],0.14%
